Experiments:
Mus musculus [1] = experiment: Toxicity in C3D2F1/J mouse allografted with mouse L1210 cells assessed as body weight change at 50 mg/kg, ip qd administered for 5 days measured on day 8 (reference value: 1.81 +/- 0.79 g); assay type: organism-based; set-up: dose 50 mg/kg, route intraperitoneal; settings: in vivo, 120 h
L1210 [2] = experiment: Antitumor activity against mouse L1210 cells allografted in C3D2F1/J mouse assessed as median survival time at 18.2 mg/kg, ip qd administered for 5 days (reference value: 10 days); assay type: functional; settings: route intraperitoneal
Mus musculus [3] = experiment: Toxicity in C3D2F1/J mouse allografted with mouse L1210 cells assessed as body weight change at 18.2 mg/kg, ip qd administered for 5 days measured on day 8 co-administered with 27 mg/kg prednisolone (reference value: 1.81 +/- 0.79 g); assay type: organism-based; settings: in vivo, 120 h
Mus musculus [4] = experiment: Toxicity in C3D2F1/J mouse allografted with mouse L1210 cells assessed as body weight change at 18.3 mg/kg, ip qd administered for 5 days measured on day 8 co-administered with 27 mg/kg prednisone (reference value: 1.81 +/- 0.79 g); assay type: organism-based; settings: in vivo, 120 h
L1210 [5] = experiment: Antitumor activity against mouse L1210 cells allografted in C3D2F1/J mouse assessed as median survival time at 50 mg/kg, ip qd administered for 5 days (reference value: 9 days); assay type: functional; settings: route intraperitoneal
L1210 [6] = experiment: Antitumor activity against mouse L1210 cells allografted in C3D2F1/J mouse assessed as median survival time at 25 mg/kg, ip qd administered for 5 days (reference value: 8 days); assay type: functional; settings: route intraperitoneal
L1210 [7] = experiment: Antitumor activity against mouse L1210 cells allografted in C3D2F1/J mouse assessed as increase in life span at 18.2 mg/kg, ip qd administered for 5 days co-administered with 27 mg/kg prednisolone relative to control; assay type: functional
L1210 [8] = experiment: Antitumor activity against mouse L1210 cells allografted in C3D2F1/J mouse assessed as median survival time at 18.3 mg/kg, ip qd administered for 5 days co-administered with 27 mg/kg prednisone (reference value: 9 days); assay type: functional
L1210 [9] = experiment: Antitumor activity against mouse L1210 cells allografted in C3D2F1/J mouse assessed as increase in life span at 18.2 mg/kg, ip qd administered for 5 days relative to control; assay type: functional; settings: 120 h, route intraperitoneal
L1210 [10] = experiment: Cytotoxicity against mouse L1210 cells assessed as growth inhibition measured at 72 hrs by trypan blue exclusion assay; assay type: functional; settings: L1210, 72 h, read-out: ED50 (the source's name)
Procedure, shortened: (§1)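 L1210 mouse lymphoid leukemia cells seeded at 2–3 × 10⁵ cells/mL in RPMI 1640 + 10% fetal calf serum with compound (from Me2SO stock, final Me2SO 0.5%, compound 100 μM or lower). Viable cells counted by 0.05% Trypan blue exclusion in a hemocytometer at 24, 48, 72 h. Treated/untreated density ratio. ED50 at 72 h interpolated from response curves of three separate experiments.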

L1210 [11] = experiment: Antitumor activity against mouse L1210 cells allografted in C3D2F1/J mouse assessed as median survival time at 18.2 mg/kg, ip qd administered for 5 days co-administered with 27 mg/kg prednisolone (reference value: 9 days); assay type: functional
L1210 [12] = experiment: Antitumor activity against mouse L1210 cells allografted in C3D2F1/J mouse assessed as increase in life span at 50 mg/kg, ip qd administered for 5 days relative to control; assay type: functional; settings: 120 h, route intraperitoneal
Mus musculus [13] = experiment: Toxicity in C3D2F1/J mouse allografted with mouse L1210 cells assessed as body weight change at 18.2 mg/kg, ip qd administered for 5 days measured on day 8 (reference value: 1.81 +/- 0.79 g); assay type: organism-based; set-up: dose 18.2 mg/kg, route intraperitoneal; settings: in vivo, 120 h
L1210 [14] = experiment: Antitumor activity against mouse L1210 cells allografted in C3D2F1/J mouse assessed as increase in life span at 18.3 mg/kg, ip qd administered for 5 days co-administered with 27 mg/kg prednisone relative to control; assay type: functional
L1210 [15] = experiment: Antitumor activity against mouse L1210 cells allografted in C3D2F1/J mouse assessed as increase in life span at 25 mg/kg, ip qd administered for 5 days relative to control; assay type: functional; settings: 120 h, route intraperitoneal
Mus musculus [16] = experiment: Toxicity in C3D2F1/J mouse allografted with mouse L1210 cells assessed as body weight change at 25 mg/kg, ip qd administered for 5 days measured on day 8 (reference value: 1.81 +/- 0.79 g); assay type: organism-based; set-up: dose 25 mg/kg, route intraperitoneal; settings: in vivo, 120 h
L1210 [17] = experiment: Antitumor activity against mouse L1210 cells allografted in C3D2F1/J mouse assessed as increase in life span at 24.2 mg/kg, ip qd administered for 5 days relative to control; assay type: functional; settings: 120 h, route intraperitoneal
L1210 [18] = experiment: Cytotoxicity against mouse L1210 cells assessed as growth inhibition measured at 72 hrs in presence of 5 uM prednisolone by trypan blue exclusion assay; assay type: functional; settings: L1210, 72 h, read-out: ED50 (the source's name); procedure, shortened: as §1
L1210 [19] = experiment: Cytotoxicity against mouse L1210 cells assessed as growth inhibition measured at 72 hrs in presence of 100 uM prednisolone by trypan blue exclusion assay; assay type: functional; settings: L1210, 72 h, read-out: ED50 (the source's name); procedure, shortened: as §1
Mus musculus [20] = experiment: Toxicity in C3D2F1/J mouse allografted with mouse L1210 cells assessed as body weight change at 24.2 mg/kg, ip qd administered for 5 days measured on day 8 (reference value: 1.81 +/- 0.79 g); assay type: organism-based; set-up: dose 24.2 mg/kg, route intraperitoneal; settings: in vivo, 120 h
L1210 [21] = experiment: Antitumor activity against mouse L1210 cells allografted in C3D2F1/J mouse assessed as median survival time at 24.2 mg/kg, ip qd administered for 5 days (reference value: 10 days); assay type: functional; settings: route intraperitoneal
L1210 [22] = experiment: Antitumor activity against mouse L1210 cells allografted in C3D2F1/J mouse assessed as median survival time at 100 mg/kg, ip qd administered for 5 days (reference value: 9 days); assay type: functional; settings: route intraperitoneal
[23] = Drug degradation assessed as steroid formation at 5 umol at pH 9 after 24 hrs by UV analysis in presence of Crotalus adamanteus 5'-nucleotidase; assay type: physicochemical; settings: buffer, pH 9, 24 h
Procedure, shortened: (§2)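 Crude Crotalus adamanteus venom: 5 μmol conjugate in Tris-HCl buffer (pH 8.8) with 2.5 mg venom, 0.5 mL total, incubated 37 °C for 24 h. Products were resolved by paper chromatography alongside authentic markers.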

[24] = Drug degradation assessed as ara-C formation at 5 umol at pH 9 after 24 hrs by UV analysis in presence of Crotalus adamanteus 5'-nucleotidase; assay type: physicochemical; settings: buffer, pH 9, 24 h; procedure, shortened: as §2
Mus musculus [25] = experiment: Toxicity in C3D2F1/J mouse allografted with mouse L1210 cells assessed as body weight change at 100 mg/kg, ip qd administered for 5 days measured on day 8 (reference value: 1.81 +/- 0.79 g); assay type: organism-based; set-up: dose 100 mg/kg, route intraperitoneal; settings: in vivo, 120 h
L1210 [26] = experiment: Antitumor activity against mouse L1210 cells allografted in C3D2F1/J mouse assessed as increase in life span at 75 mg/kg, ip qd administered for 5 days relative to control; assay type: functional; settings: 120 h, route intraperitoneal
Mus musculus [27] = experiment: Toxicity in C3D2F1/J mouse allografted with mouse L1210 cells assessed as body weight change at 75 mg/kg, ip qd administered for 5 days measured on day 8 (reference value: 1.81 +/- 0.79 g); assay type: organism-based; set-up: dose 75 mg/kg, route intraperitoneal; settings: in vivo, 120 h
[28] = Hydrolytic stability of the compound assessed as remaining compound level at 5 umol at pH 4.8 at 25 degC after 24 hrs by UV analysis in presence of wheat germ acid phosphatase; assay type: physicochemical; settings: read-out: Stability
Procedure, shortened: (§3)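 5 μmol conjugate in NaOAc buffer (pH 4.8) with 3 mg crude wheat germ acid phosphatase, 0.5 mL total, held at 25 °C for 24 h. Products were separated by paper chromatography against authentic markers.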

[29] = Drug degradation assessed as compound hydrolysis at 5 umol at pH 4.8 at 25 degC after 24 hrs by UV analysis in presence of wheat germ acid phosphatase; assay type: physicochemical; settings: read-out: Drug degradation; procedure, shortened: as §3
[30] = Metabolic stability in baboon plasma assessed as remaining compound level at 5 umol at 37 degC after 24 hrs by UV analysis; assay type: ADME, cell-free; settings: papio anubis, read-out: Stability
Procedure, shortened: (§4)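 5 μmol conjugate in 0.5 mL fresh baboon plasma, incubated at 37 °C for 24 h. Intact conjugate and products were separated by paper chromatography with authentic markers.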

L1210 [31] = experiment: Antitumor activity against mouse L1210 cells allografted in C3D2F1/J mouse assessed as increase in life span at 100 mg/kg, ip qd administered for 5 days relative to control; assay type: functional; settings: 120 h, route intraperitoneal
L1210 [32] = experiment: Antitumor activity against mouse L1210 cells allografted in C3D2F1/J mouse assessed as median survival time at 25 mg/kg, ip qd administered for 5 days (reference value: 9 days); assay type: functional; settings: route intraperitoneal
L1210 [33] = experiment: Antitumor activity against mouse L1210 cells allografted in C3D2F1/J mouse assessed as median survival time at 75 mg/kg, ip qd administered for 5 days (reference value: 9 days); assay type: functional; settings: route intraperitoneal
[34] = Hydrolytic stability of the compound at 5 umol at pH 8 at 25 degC after 24 hrs by UV analysis in presence of bacterial alkaline phosphatase; assay type: physicochemical; settings: isolated protein, pH 8, 24 h
Procedure, shortened: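 5 μmol conjugate in Tris-HCl (pH 8.0) with bacterial alkaline phosphatase suspension, 0.5 mL total, incubated at 25 °C for 24 h. Paper chromatography against authentic markers.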

[35] = Drug degradation in baboon plasma at 5 umol at 37 degC after 24 hrs by UV analysis; assay type: ADME, cell-free; settings: papio anubis, read-out: Drug degradation; procedure, shortened: as §4

Nc1ccn([C@@H]2O[C@H](CO)[C@@H](O)[C@@H]2O)c(=O)n1 [CYTARABINE]
Activity (Mus musculus [1]): -4.2 g
MST (L1210 [2]): 14.5 days
Activity (Mus musculus [3]): -2.46 g
Activity (Mus musculus [4]): -1.25 g
MST (L1210 [5]): 10 days
MST (L1210 [6]): 9.5 days
ILS (L1210 [7]): 40%
MST (L1210 [8]): 13 days
ILS at 18.2 mg/kg (L1210 [9]): 45%
EC50 (L1210 [10]): 100 nM
MST (L1210 [11]): 14 days
ILS at 50 mg/kg (L1210 [12]): 11.1%
Activity (Mus musculus [13]): -3.64 g
ILS (L1210 [14]): 44%
ILS at 25 mg/kg (L1210 [15]): 18.8%
Activity (Mus musculus [16]): -3.8 g

Nc1ccn([C@@H]2O[C@H](COP(=O)(O)O)[C@@H](O)[C@@H]2O)c(=O)n1 [CYTARABINE 5'-PHOSPHATE]
Activity (Mus musculus [1]): -4.32 g
ILS at 24.2 mg/kg (L1210 [17]): 65%
EC50 (L1210 [18]): 10 nM
MST (L1210 [5]): 9 days
EC50 (L1210 [19]): 5 nM
EC50 (L1210 [10]): 50 nM
ILS at 50 mg/kg (L1210 [12]): 0%
Activity (Mus musculus [20]): -3.52 g
MST (L1210 [21]): 16.5 days

C[C@]12C=CC(=O)C=C1CC[C@@H]1[C@@H]2[C@@H](O)C[C@@]2(C)[C@H]1CC[C@]2(O)C(=O)CO[P+]([O-])(O)OC[C@H]1O[C@@H](n2ccc(N)nc2=O)[C@@H](O)[C@@H]1O (stereo not given in full)
Activity (Mus musculus [1]): -0.28 g
MST (L1210 [22]): 10.5 days
Drug degradation [23]: 50%
Drug degradation [24]: 50%
Activity (Mus musculus [25]): -1.5 g
ILS at 75 mg/kg (L1210 [26]): 77.8%
Activity (Mus musculus [27]): -0.71 g
remaining at 24 h, 5 umol [28]: 8%
metabolised at 24 h, 5 umol [29]: 86%
remaining at 24 h, 5 umol [30]: 44%
MST (L1210 [5]): 17 days
ILS at 100 mg/kg (L1210 [31]): 16.7%
EC50 (L1210 [10]): 50 nM
MST (L1210 [32]): 15.5 days
MST (L1210 [33]): 16 days
ILS at 50 mg/kg (L1210 [12]): 88.9%
Stability [34]: Stable
metabolised at 24 h, 5 umol [35]: 39%
ILS at 25 mg/kg (L1210 [15]): 72.7%
Activity (Mus musculus [16]): -0.07 g

Reference: ChEMBL document CHEMBL3244344, “Nucleoside conjugates as potential antitumor agents. 2. Synthesis and biological activity of 1-(beta-D-arabinofuranosyl)cytosine conjugates of prednisolone and prednisone” (J Med Chem, 1979)
